High-throughput results from PubChem BioAssay.
Only some compounds are listed: those with a hit (about 2.3% of all), similar ones and a draw of the others.
STEP inh: inhibitors of human striatal-enriched phosphatase STEP | inhibition, % at 20 µM | recombinant STEP, OMFP fluorogenic substrate, fluorescence | P54829 | 360,000 tested, 0.25% active | AID 588621;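 active = inhibition at 20 µM, scaled per plate between control wells, above about 37%, limit read from the data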;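 note: 0% = DMSO with enzyme and substrate and 100% = substrate only without enzyme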
Target sequence (P54829 whole entry, looked up): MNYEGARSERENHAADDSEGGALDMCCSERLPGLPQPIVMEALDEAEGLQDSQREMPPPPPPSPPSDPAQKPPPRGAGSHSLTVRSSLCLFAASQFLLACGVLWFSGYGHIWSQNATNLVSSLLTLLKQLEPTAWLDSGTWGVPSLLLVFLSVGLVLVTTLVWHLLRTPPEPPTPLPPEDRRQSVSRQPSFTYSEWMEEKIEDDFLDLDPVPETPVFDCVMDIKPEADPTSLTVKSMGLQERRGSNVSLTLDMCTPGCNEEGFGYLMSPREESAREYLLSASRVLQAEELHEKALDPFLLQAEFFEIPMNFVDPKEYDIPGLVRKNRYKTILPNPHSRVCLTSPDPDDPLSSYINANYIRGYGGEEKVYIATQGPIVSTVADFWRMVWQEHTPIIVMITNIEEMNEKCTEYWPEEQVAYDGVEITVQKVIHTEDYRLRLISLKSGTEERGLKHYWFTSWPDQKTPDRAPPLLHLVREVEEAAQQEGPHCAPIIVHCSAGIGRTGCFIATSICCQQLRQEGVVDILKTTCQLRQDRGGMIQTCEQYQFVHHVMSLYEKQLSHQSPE
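medium = Bis-Tris buffer pH 6.0, 2.5 mM DTT, 0.005% Tween 20 | test system = STEP (striatal-enriched tyrosine phosphatase) enzyme, cell-free | measure = normalized % inhibition | compound dosing = 20 µM, 1% DMSO | also added = 25 µM OMFP | schedule = reaction 20 min, ambient temperature | measured by = fluorescence read at 480 nm ex / 540 nm em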
DNMT1 block: inhibitors of human DNMT1; P26358; DNMT1 molecular beacon, Hinp1I cleavage, fluorescence; inhibition (reported as % activation of signal), % at 10 µM; 360,000 tested, 0.83% active; AID 588458; in the data active = inhibition above about 50%
Scp-1 inhibitor: inhibitors of human Scp-1 phosphatase; Q9GZU7; Recombinant Scp1, phosphopeptide, malachite green phosphate absorbance; inhibition, % at 20 µM; 340,000 tested, 0.88% active; AID 493091;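 active = inhibition above about 50% at 20 µM, limit read from the data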;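 note: plate controls were DMSO wells with enzyme for no effect and wells lacking enzyme for full effect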
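assay system = SCP-1 phosphatase catalytic domain, residues 76-261 | buffer or medium = 50 mM Tris acetate pH 5.5, 0.005% Tween-20, 10 mM MgCl2 | incubation = enzyme reaction 45 min at room temperature, colour 5 min, stabilisation 30 min | signal = Phosphate-binding colour reagent, absorbance read at 630 nm | measure = % inhibition at 20 µM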
LMPTP inh: blocks human LMPTP phosphatase. P24666. inhibition, % at 20 µM. 360,000 tested, 0.22% active. recombinant LMPTP-A, OMFP fluorogenic substrate, fluorescence intensity;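 active = compounds that cut the enzyme signal by at least half of the control window in the single-dose screen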;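 note: plate controls were DMSO wells with enzyme plus substrate for no effect and substrate without enzyme for full effect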
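Test system: LMPTP-A phosphatase enzyme. Amount: LMPTP-A at 0.625 nM final in the reaction. Reagent: OMFP substrate, 400 µM final. Times: 50 min at room temperature. Signal: endpoint fluorescence intensity from OMFP dephosphorylation. Read-out basis: % inhibition. Benchmarks: no-enzyme and uninhibited controls.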
Rpn11 block: inhibitors of human proteasome Rpn11; O00487; inhibition, % at 20 µM; human 26S proteasome, Ub4-pepOG fluorescence polarization; 20S core pre-blocked with epoxomicin; 360,000 tested, 0.59% active;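 active = inhibition at 20 µM, scaled to each plate's controls, above about 33%, limit read from the data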
SUMO1-SIM PPI: SUMO1-SIM interaction modulation; P63165; SUMO1 binding to a labelled peptide, TR-FRET, 1 h; inhibition, % at 20 µM; 360,000 tested, 0.33% active; AID 602429; in the data active = inhibition above about 37%
Target sequence (P63165 whole entry, looked up): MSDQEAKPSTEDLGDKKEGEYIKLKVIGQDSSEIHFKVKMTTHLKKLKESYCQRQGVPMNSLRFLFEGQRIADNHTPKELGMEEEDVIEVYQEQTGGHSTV
Rpn11 inh conf: confirmation of human proteasome Rpn11 inhibitors; shares compounds with Rpn11 block; purified human 26S proteasome, Ub4-pepOG fluorescence polarization; proteasome pretreated with epoxomicin; inhibition, % at 20 µM; 1,900 tested, 29% active; AID 602318
MMP-2 inh: blocks human MMP-2, flagging nonselective RPN11 hits. shares compounds with Rpn11 block. recombinant MMP-2, FRET peptide cleavage fluorescence. inhibition, % at 20 µM. 1,900 tested, 4% active;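 note: human MMP-2 activated beforehand with APMA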
Thrombin FP: counter-screen for RPN11 inhibitors: inhibition of bovine thrombin; AID 602333; shares compounds with Rpn11 block; inhibition, % at 20 µM; 1,900 tested, 13% active; bovine thrombin cleavage of Ub4-pepOG, fluorescence polarization;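 active = mean inhibition at least 40% at 20 µM, or signal 3 deviations below plate average, so some actives read negative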;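 note: plate controls were thrombin with DMSO for no effect and buffer wells lacking thrombin for full effect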
Starred values were filed as active, the others as inactive; / = no result given. Cut-off read from the data, not from the text of the source, unless noted: active = inhibition above about 40%; inactive = the rest.

SMILES | STEP inh | DNMT1 block | Scp-1 inhibitor | LMPTP inh | Rpn11 block | SUMO1-SIM PPI | Rpn11 inh conf | MMP-2 inh | Thrombin FP
COC(=O)c1ccccc1NC(=O)c1cc(-c2ccco2)on1 | 2.1 | 7.7 | -0.8 | 3.5 | 18.3 | -2.2 | / | / | /
O=C(Nc1ccc2c(c1)CCC2)c1ccc(Br)o1 | -2.7 | -2.0 | -4.8 | -1.1 | 96.7* | 9.5 | -19.1 | 10.7 | -1.4
CCCCc1ccc(NC(=O)CC(C)=O)cc1 | 0.5 | 3.8 | -10.3 | -0.9 | 59.1* | 0.7 | -14.2 | 24.1 | -19.8
CCc1c(C)c(C#N)c2[nH]c3ccccc3n2c1=S | -1.0 | -2.1 | 7.4 | 3.5 | 5.6 | -1.3 | / | / | /
CC(C)c1onc(C(=O)N2CCN(c3ccccc3)CC2)c1[N+](=O)[O-] | 0.7 | -1.7 | -13.9 | -1.3 | 2.8 | -6.7 | / | / | /
Cc1cc(N2CCCC2)ccc1/C=N/n1cnnc1 | -0.8 | -1.9 | 0.2 | 6.8 | 47.1* | -5.3 | -22.7 | -58.6 | -12.1
COc1ccc(C(=O)Nc2ccccc2C(=O)N2CCCCC2C)cc1 (centres undefined) | 0.2 | 2.9 | -6.3 | -1.7 | -3.9 | 0.4 | / | / | /
CN(/N=C/c1cccnc1)C1=NS(=O)(=O)c2ccccc21 | -2.4 | -4.3 | -7.8 | -1.7 | -0.4 | 10.6 | / | / | /
CCN1C(=O)/C(=C2/Sc3ccccc3N2CC)S/C1=N\c1ncn[nH]1 | 0.2 | -2.1 | 3.8 | 1.5 | 72.4* | 6.9 | 161.6* | -69.6 | 103.6*
O=C(COC(=O)c1ccc([N+](=O)[O-])s1)Nc1ccc(Cl)cn1 | -0.9 | -4.0 | 2.4 | -0.5 | 9.2 | 15.6 | / | / | /
COc1cc(/C=C2\SC(=S)N(CC(=O)Nc3ccccn3)C2=O)cc(OC)c1OC | 1.3 | -14.8 | 0.9 | 0.8 | 59.9* | -14.2 | 38.1 | -5.2 | 25.0
O=C(O)C1CCN(S(=O)(=O)c2ccc3[nH]ccc3c2)CC1 | 0.7 | -2.4 | / | -0.1 | -1.7 | 6.3 | / | / | /
Cc1c(C)n(CC(O)CN2CCCCC2)c2ccccc12 (centres undefined) | 0.2 | 2.3 | -2.2 | 0.4 | 4.7 | 0.4 | / | / | /
O=C(N/N=C/c1cc([N+](=O)[O-])ccc1O)c1cc(-c2ccccc2)nc2ccccc12 | -1.2 | -18.0 | -5.3 | 1.7 | 42.0* | 9.1 | 42.6* | 23.9 | -7.3
Nc1ccccc1Nc1cc(-c2ccccc2)nn1-c1ccccc1 | -0.4 | -20.2 | 1.4 | 3.1 | 0.2 | -3.4 | / | / | /
COc1ccc(NC(=O)C2CCN(S(=O)(=O)c3cccc4cccnc34)CC2)cc1 | -0.9 | -5.7 | -6.1 | -0.1 | 2.0 | 5.0 | / | / | /
N=C1/C(=C\c2ccc(SCc3ccccc3)o2)C(=O)N=C2SC(CC(=O)N3CCOCC3)=NN12 | 2.1 | 9.8 | 14.7 | 5.3 | 41.2* | -3.4 | 7.6 | -4.0 | -4.4
CCOC(=O)c1sc2nc3c(SCCC(=O)O)cc(C(=O)c4cc(OC)ccc4O)cn3c(=O)c2c1C | 96.4* | 104.2* | 26.7 | 91.7* | 162.8* | 83.8* | 80.4* | 30.9 | 8.1
O=C(O)C(Cc1ccccc1)N1C(=O)/C(=C/C=C/c2ccco2)SC1=S (centres undefined) | 83.3* | 97.3* | 83.7* | 63.8* | 175.0* | 114.5* | 178.3* | 36.4 | 53.5*
Cc1ccc(S(=O)(=O)N2CCCC2C(=O)Nc2nc3ccccc3s2)cc1 (centres undefined) | 2.5 | -4.0 | 2.2 | -1.2 | 30.9* | 3.4 | -13.6 | -0.3 | -19.2
CCN(CC)CCNc1oc(-c2ccccc2)nc1S(=O)(=O)c1ccccc1 | -2.9 | -0.4 | -8.6 | -1.6 | -5.8 | -1.8 | / | / | /
CCc1ccc2[nH]c(=O)c(C(c3nnnn3CC3CCCO3)N3CCN4CCCC4C3)cc2c1 (centres undefined) | 0.4 | -11.0 | 0.4 | 1.0 | 51.2* | -4.9 | 18.2 | 10.9 | 5.5
CCCCCCCCCCCCCCC(O)C[N+](C)(CCO)CCO (centres undefined) | 7.7 | 16.9 | 7.1 | -3.8 | 82.6* | -151.7 | 42.3* | -21.2 | -27.3
N#Cc1cnn(-c2ccccc2)c1NC(=O)CN1CCN(c2ccccc2)CC1 | -1.2 | 0.1 | -25.0 | 0.4 | 0.4 | 2.9 | / | / | /
CCOC(=O)C1=C(C)NC(C)=C(C(=O)OCC)C1c1ccc(Br)o1 | 9.7 | 8.3 | -9.8 | 3.1 | 2.0 | 3.2 | / | / | /
SMILES | STEP inh | DNMT1 block | Scp-1 inhibitor | LMPTP inh | Rpn11 block | SUMO1-SIM PPI | Rpn11 inh conf | MMP-2 inh | Thrombin FP
CC(=O)CC1c2ccccc2C=C(c2ccsc2)N1c1ccc(-c2cccs2)cc1 (centres undefined) | / | / | / | 1.5 | / | -7.3 | / | / | /
COc1ccccc1CCNC(=O)Cn1ccc2cc(S(=O)(=O)N3CCC(C)CC3)ccc21 | 3.2 | -7.9 | -4.7 | 3.2 | 5.6 | 8.7 | / | / | /
Cc1ccc(N=Nc2c(O)[nH]c(=O)[nH]c2=O)cc1S(=O)(=O)Nc1ccc(Br)cc1 | -0.7 | -0.8 | -3.9 | 1.3 | 49.5* | -20.1 | 107.7* | -10.7 | 71.6*
O=C(CCOc1ccccc1)Nc1ccccc1[N+](=O)[O-] | -2.6 | -2.6 | -1.4 | 0.0 | 34.0* | -10.9 | -13.7 | 13.9 | -12.8
Cc1ccc(-n2nc3c(N4CCC(C(=O)NCCc5ccco5)CC4)nnc(C)c3c2C)cc1 | 4.4 | 0.8 | 3.4 | 47.9 | 33.4 | 15.3 | / | / | /
Cc1cc(N(C)NC(=S)Nc2ccccc2)nc(C)n1 | -3.0 | 2.1 | -8.3 | -0.8 | 6.0 | 0.4 | / | / | /
COc1ccc(/C=C2\SC(=S)N(CC(=O)Nc3nnc(C)s3)C2=O)cc1 | 8.5 | 0.7 | -11.2 | 0.3 | 40.6* | -0.5 | 3.4 | -7.5 | -5.5
CN(C)S(=O)(=O)c1cccc(NC(=O)c2cc3c(=O)n4ccccc4nc3s2)c1 | -2.3 | 4.8 | 0.0 | -1.3 | 85.3* | 32.4 | 0.3 | 9.4 | -1.9
CCOC(=O)c1c(C)[nH]c(C(=O)N/N=C\c2ccccc2O)c1C | 0.8 | -3.4 | -10.3 | -0.5 | -5.1 | 1.2 | / | / | /
Cc1ccc(C(=O)Nc2ccc3c(c2)CCC3)o1 | -1.8 | 0.8 | -8.7 | -0.5 | -5.3 | 1.8 | / | / | /
Cc1nc2ccccn2c1-c1csc(NCc2ccco2)n1 | -4.3 | -10.3 | -5.0 | 3.5 | 103.4* | -1.5 | -9.6 | 34.5 | -20.0
C=CCNC(=O)c1c(CSc2ccc(F)cc2)noc1C(=O)NCCC | -1.7 | 0.3 | -8.1 | -0.1 | -6.1 | 4.2 | / | / | /
